Assay results: ChEMBL document CHEMBL1143943, “Synthesis of naphtho[2,3-a]phenoxazinium chlorides: structure-activity relationships of these heterocycles and benzo[a]phenoxazinium chlorides as new antimicrobials” (2008)
≈ marks a conversion by molar mass, not a printed value. Where a name gives a salt, the structure may show the parent alone.

System: Saccharomyces cerevisiae
Assay: Antifungal activity against Saccharomyces cerevisiae W303-1B after 48 hrs by broth microdilution assay
Assay type: functional
Procedure, shortened: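 NCCLS M27-A broth microdilution; S. cerevisiae W303-1B ([…], ade2, his3, leu2, trp1, ura3) at 0.5 · 10³ cells/mL initial density in RPMI 1640 with 0.165 M MOPS, pH 7.0, plus required amino acids; 30 °C. DMSO stocks diluted into medium. MIC read visually at 48 h as lowest concentration giving no detectable growth; triplicates, two independent experiments.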

MIC [µM] | Structure (SMILES)
30 (≈ 10.8 µg/mL) | CC/N=c1/cc2oc3cc(NCCCN)c4ccccc4c3nc-2cc1C
60 (≈ 24.6 µg/mL) | CC/N=c1/cc2oc3cc(NCCCN)c4cc5ccccc5cc4c3nc-2cc1C
30 (≈ 13.8 µg/mL) | CC/N=c1/cc2oc3cc(NCCC(=O)NC(C)C(=O)OC)c4ccccc4c3nc-2cc1C (stereo unspecified)
30 (≈ 10.6 µg/mL) | CC/N=c1/cc2oc3cc(N)c4cc5ccccc5cc4c3nc-2cc1C
120 | CC[N+](CC)=c1ccc2nc3c(cc(NCCCO)c4ccccc43)oc-2c1
60 (≈ 30.2 µg/mL) | CC/N=c1/cc2oc3cc(NCCCC(=O)NC(C(=O)OC)C(C)C)c4ccccc4c3nc-2cc1C (stereo unspecified)
120 (≈ 41.6 µg/mL) | CC/N=c1/cc2oc3cc(NCCN)c4ccccc4c3nc-2cc1C
15 (≈ 5.84 µg/mL) | CC/N=c1/cc2oc3cc(NCCC(=O)OC)c4ccccc4c3nc-2cc1C
15 (≈ 6.45 µg/mL) | CC/N=c1/cc2oc3cc(NCCCCl)c4cc5ccccc5cc4c3nc-2cc1C
15 (≈ 4.55 µg/mL) | CC/N=c1/cc2oc3cc(N)c4ccccc4c3nc-2cc1C
> 120 | COC(=O)CCNc1cc2oc3cc(=[N+](C)C)ccc-3nc2c2ccccc12
> 120 | CCCCCC/N=c1\ccc2nc3c(cc(Nc4ccccc4)c4ccccc43)oc-2c1
120 (≈ 53.6 µg/mL) | CC/N=c1/cc2oc3cc(NCCC(=O)NCC(=O)OC)c4ccccc4c3nc-2cc1C
120 (≈ 67.2 µg/mL) | CC/N=c1/cc2oc3cc(NCCC(=O)NCCCCC(NC(C)=O)C(=O)OC)c4ccccc4c3nc-2cc1C (stereo unspecified)
15 (≈ 5.93 µg/mL) | CCCNc1cc2oc3c/c(=N/CC)c(C)cc-3nc2c2cc3ccccc3cc12
120 | C[N+](C)=c1ccc2nc3c(cc(NCCCO)c4ccccc43)oc-2c1
60 (≈ 21.7 µg/mL) | CC/N=c1/cc2oc3cc(NCCCO)c4ccccc4c3nc-2cc1C
120 | CC[N+](CC)=c1ccc2nc3c(cc(NCCC(=O)O)c4ccccc43)oc-2c1
120 (≈ 46.7 µg/mL) | CC/N=c1/cc2oc3cc(NCCCC(=O)O)c4ccccc4c3nc-2cc1C
60 | CC[N+](CC)=c1ccc2nc3c(cc(N)c4ccccc43)oc-2c1 [NILE BLUE HYDROCHLORIDE]

MIC [µM] | Structure (SMILES)
7.5 (≈ 3.13 µg/mL) | CC/N=c1/cc2oc3cc(NCCCC(=O)OCC)c4ccccc4c3nc-2cc1C
15 | CCOC(=O)CCNc1cc2oc3cc(=[N+](C)C)ccc-3nc2c2ccccc12
> 120 | CC/N=c1/cc2oc3cc(Nc4ccccc4)c4ccccc4c3nc-2cc1C
15 (≈ 8.2 µg/mL) | CC/N=c1/cc2oc3cc(NCCOC(=O)C(NC(=O)OC(C)(C)C)C(C)C)c4ccccc4c3nc-2cc1C (stereo unspecified)
15 | CC[N+](CC)=c1ccc2nc3c(cc(NCCC(=O)OC)c4ccccc43)oc-2c1
30 (≈ 14.7 µg/mL) | CC/N=c1/cc2oc3cc(NCCC(=O)NC(C(=O)OC)C(C)C)c4ccccc4c3nc-2cc1C (stereo unspecified)
3.75 (≈ 1.42 µg/mL) | CC/N=c1/cc2oc3cc(NCCCCl)c4ccccc4c3nc-2cc1C
15 (≈ 6.17 µg/mL) | CC/N=c1/cc2oc3cc(NCCCO)c4cc5ccccc5cc4c3nc-2cc1C
15 (≈ 7.01 µg/mL) | CC/N=c1/cc2oc3cc(NCCCC(=O)OCC)c4cc5ccccc5cc4c3nc-2cc1C
120 (≈ 63.9 µg/mL) | CC/N=c1/cc2oc3cc(NCCC(=O)NC(CCC(=O)OC)C(=O)OC)c4ccccc4c3nc-2cc1C (stereo unspecified)
> 120 | C[N+](C)=c1ccc2nc3c(cc(Nc4ccccc4)c4ccccc43)oc-2c1
15 (≈ 5.63 µg/mL) | CC/N=c1/cc2oc3cc(NCCC(=O)O)c4ccccc4c3nc-2cc1C
60 (≈ 30.2 µg/mL) | CC/N=c1/cc2oc3cc(NC(=O)C(NC(=O)OC(C)(C)C)C(C)C)c4ccccc4c3nc-2cc1C (stereo unspecified)
15 (≈ 6.05 µg/mL) | CC/N=c1/cc2oc3cc(NCCC(=O)OCC)c4ccccc4c3nc-2cc1C
> 120 | CC/N=c1/cc2oc3cc(NCCCOC(=O)C(NC(=O)OC(C)(C)C)C(C)C)c4ccccc4c3nc-2cc1C (stereo unspecified)
> 120 | C[N+](C)=c1ccc2nc3c(cc(NCCC(=O)O)c4ccccc43)oc-2c1
15 (≈ 8.05 µg/mL) | CC/N=c1/cc2oc3cc(NCCC(=O)NC(Cc4ccccc4)C(=O)OC)c4ccccc4c3nc-2cc1C (stereo unspecified)
30 (≈ 10.4 µg/mL) | CC/N=c1/cc2oc3cc(NCCO)c4ccccc4c3nc-2cc1C
15 (≈ 8.19 µg/mL) | CC/N=c1/cc2oc3cc(NCCNC(=O)C(NC(=O)OC(C)(C)C)C(C)C)c4ccccc4c3nc-2cc1C (stereo unspecified)
> 120 | C[N+](C)=c1ccc2nc3c(cc(N)c4ccccc43)oc-2c1

System: Saccharomyces cerevisiae
Assay: Antifungal activity against Saccharomyces cerevisiae W303-1B at 0.5*10^4 initial cell density after 48 hrs by broth microdilution assay
Assay type: functional
Procedure, shortened: (§1)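 Same yeast microdilution protocol (W303-1B, RPMI 1640/0.165 M MOPS pH 7.0 with required amino acids, 30 °C, DMSO stocks diluted into medium), but initial inoculum raised in 10-fold steps within 0.5 · 10³–0.5 · 10⁶ cells/mL. MIC taken visually after 48 h as lowest concentration with no detectable growth; triplicates, two independent experiments.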

MIC [µM] | Structure (SMILES)
7.5 (≈ 3.13 µg/mL) | CC/N=c1/cc2oc3cc(NCCCC(=O)OCC)c4ccccc4c3nc-2cc1C
7.5 (≈ 2.85 µg/mL) | CC/N=c1/cc2oc3cc(NCCCCl)c4ccccc4c3nc-2cc1C

System: Saccharomyces cerevisiae
Assay: Antifungal activity against Saccharomyces cerevisiae W303-1B at 0.5*10^5 initial cell density after 48 hrs by broth microdilution assay
Assay type: functional
Procedure, shortened: as §1

MIC [µM] | Structure (SMILES)
7.5 (≈ 3.13 µg/mL) | CC/N=c1/cc2oc3cc(NCCCC(=O)OCC)c4ccccc4c3nc-2cc1C
7.5 (≈ 2.85 µg/mL) | CC/N=c1/cc2oc3cc(NCCCCl)c4ccccc4c3nc-2cc1C

System: Saccharomyces cerevisiae
Assay: Antifungal activity against Saccharomyces cerevisiae W303-1B at 0.5*10^6 initial cell density after 48 hrs by broth microdilution assay
Assay type: functional
Procedure, shortened: as §1

MIC [µM] | Structure (SMILES)
30 (≈ 12.5 µg/mL) | CC/N=c1/cc2oc3cc(NCCCC(=O)OCC)c4ccccc4c3nc-2cc1C
15 (≈ 5.7 µg/mL) | CC/N=c1/cc2oc3cc(NCCCCl)c4ccccc4c3nc-2cc1C
